Sampled rows, rich in hits. Any-hit rate of the full collection: about 4.3%.
ALR inh: inhibitors of human ALR sulfhydryl oxidase, primary screen, biochemical, H2O2 detection, HRP-luminol luminescence, single point; FAD-linked sulfhydryl oxidase ALR (Homo sapiens), P55789; purified ALR, DTT oxidation; inhibition, % (concentration not given with the values); 290,000 compounds, 3.8% hits;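 active = mean replicate inhibition above about 79%, with every replicate also reaching it, limit read from the data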
Target sequence (P55789 whole entry, looked up): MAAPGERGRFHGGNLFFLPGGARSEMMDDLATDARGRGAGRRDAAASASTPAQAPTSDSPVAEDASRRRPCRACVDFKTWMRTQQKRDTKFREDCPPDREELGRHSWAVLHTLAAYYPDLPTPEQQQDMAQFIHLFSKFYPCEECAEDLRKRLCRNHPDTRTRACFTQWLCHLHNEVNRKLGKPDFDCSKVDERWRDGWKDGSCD
RBBP9 inh: human RBBP9 inhibitors, primary screen, biochemical, fluorescence polarization, FP-Rh probe, HTS | Serine hydrolase RBBP9 (Homo sapiens), O75884 | recombinant RBBP9 | inhibition, % at 7.94 µM | 220,000 compounds, 0.2% hits;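 active = inhibition above the campaign mean of all tested compounds plus 3 SD, cut at about 14% in these data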;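 also: plate controls were DMSO wells with RBBP9 for no effect and wells lacking RBBP9 protein for full effect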
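System: RBBP9 protein / Buffer or medium: Tris/NaCl buffer pH 8.0 with 0.1% Pluronic / Probe or stimulus: Serine-hydrolase probe FP-Rh, 375 nM pre-mixing / Dosing: 7.94 µM single dose, 0.794% DMSO / Times: enzyme-compound preincubation 30 min, then probe labeling 45 min, 25 °C / Technique: fluorescence polarization (mP), excitation 525 nm, emission 598 nm / Replication: singlicate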
UBC13 inh: UBC13 polyubiquitin chain formation inhibitors, primary screen, biochemical, TR-FRET, uHTS | inhibition, % at 20 µM | 330,000 compounds, 0.47% hits | Ubiquitin-conjugating enzyme E2 N (Homo sapiens), P61088; in the data active = inhibition above about 45%, passing the limit was not always enough
Target sequence (P61088 whole entry, looked up): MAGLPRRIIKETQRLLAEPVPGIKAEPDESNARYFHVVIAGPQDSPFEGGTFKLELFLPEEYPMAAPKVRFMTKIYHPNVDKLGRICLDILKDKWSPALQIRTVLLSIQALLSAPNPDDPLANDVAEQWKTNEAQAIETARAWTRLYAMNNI
SUMO HTRF inh: inhibitors of in vitro SUMOylation cascade, primary screen, biochemical, HTRF, uHTS | HTRF SUMOylation assay, SAE1/SAE2 + UBC9 | SUMO-conjugating enzyme UBC9 (Homo sapiens), P63279 | 290,000 compounds, 0.36% hits | AID 2006, 2009 | inhibition, % at 35 µM; in the data active = inhibition above about 50%, passing the limit was not always enough
Target sequence (P63279 whole entry, looked up): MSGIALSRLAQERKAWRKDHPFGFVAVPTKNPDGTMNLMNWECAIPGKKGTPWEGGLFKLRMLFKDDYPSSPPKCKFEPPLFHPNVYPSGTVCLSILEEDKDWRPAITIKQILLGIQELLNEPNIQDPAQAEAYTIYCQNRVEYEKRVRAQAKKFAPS
PREPL inh: PREPL enzyme inhibitors, primary screen, biochemical, fluorescence polarization | Prolyl endopeptidase-like (Homo sapiens), Q4J6C6 | recombinant PREPL, fluorescence polarization activity-based probe | inhibition, % at 5.96 µM | 320,000 compounds, 0.68% hits | AID 2751, 2010;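 also: 0% = enzyme with DMSO and 100% = wells lacking enzyme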
Rin1 Abl inh: inhibitors of Rin1-Abl protein binding, primary screen, biochemical, TR-FRET; inhibition, % at 7.35 µM; Tyrosine-protein kinase ABL1 (Homo sapiens) + Ras and Rab interactor 1 (Homo sapiens), …; 360,000 compounds, 0.4% hits; in the data active = inhibition above about 5%, passing the limit was not always enough
PREPL confirm: human PREPL enzyme inhibitors, confirmation, biochemical, fluorescence polarization; shares compounds with PREPL inh; recombinant PREPL, fluorescence polarization activity probe; inhibition, % at 5.96 µM; 2,000 compounds, 67% hits; AID 2803, 2010;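 also: 0% = protein with DMSO and 100% = wells lacking protein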
An asterisk follows results filed as active; ? = inconclusive; . = no result shown. Rule as the data show it, unless noted: active = inhibition above about 43%; inactive = the rest.

SMILES	ALR inh	RBBP9 inh	UBC13 inh	SUMO HTRF inh	PREPL inh	Rin1 Abl inh	PREPL confirm
Cc1nn(CCc2n[nH]c(=S)n2C2CCCCC2)c(C)c1Br	2	0	14	-12	4	3	.
CC(=O)Nc1nn(C)c2nc3cc(C)ccc3cc12	-5	-3	?	17	2	-4	.
N#C/C(=C/c1ccc(O)c(O)c1)c1nc2ccccc2[nH]1	90*	.	-132	-12	60*	1	48*
O=C(NC1CC1)C1=C[C@@H](c2ccc(C(F)(F)F)cc2)C[C@@H](OCc2ccc(CO)cc2)O1	-4	.	6	.	47*	4	42
O=C1c2cccc3cccc(c23)C(=O)N1CC1CCCO1 (centres undefined)	-2	5	2	0	-5	0	.
CC(=O)n1c2ccccc2c2nc3ccccc3nc21	-11	.	11	2	15	0	.
Cc1ccc(C(=O)NC(=S)Nc2ccc(N3CCN(C(=O)c4ccco4)CC3)cc2)cc1	1	.	-6	22	48*	-1	37
CCC/C=C/c1ccc(CN2C(CC(C)C)C(=O)N(Cc3cn(CCOCOC)nn3)CCS2(=O)=O)cc1 (centres undefined)	.	.	.	.	.	1	.
COc1cc(C2c3[nH]c4ccccc4c3CC3COC(=O)N32)cc(OC)c1O (centres undefined)	.	.	.	.	.	1	.
O=c1oc2c3c4c(cc2c(C(F)(F)F)c1CCN1CCOCC1)CCCN4CCC3	-10	4	-142	20	55*	-6	61*
O=C1OC[C@H]2CCCN2C(=O)[C@@H](CC(=O)N(CCO)Cc2ccccc2)C/C=C\C[C@H]1Cc1ccc(F)cc1	-4	.	20	.	54*	-4	45*
CC(=O)c1cc(CN2CCN(Cc3ccccc3)C(CCO)C2)cs1 (centres undefined)	28	2	-8	12	7	0	.
CN(C)S(=O)(=O)c1ccc(Cl)c(C(=O)NNC(=O)Cn2ccc(C(F)(F)F)n2)c1	.	.	3	.	.	3	.
Cc1ccc(OCC(=O)Nc2ccc(N3CCOCC3)cc2)cc1	-28	-5	3	7	45*	1	31
c1ccc2cc(OCCCn3ccnc3)ccc2c1	-6	.	3	18	-3	-1	.
COCC(=O)Nc1ccc(N2CCN(c3ccccc3)CC2)c(F)c1	-6	.	-1	8	11	3	.
CC(C)(C)NC(=S)Nc1ccc(Nc2ccccc2)cc1	99*	0	6	7	59*	-5	10
COc1ccccc1COCC(O)CN1CCN(S(=O)(=O)c2cccc(F)c2)CC1 (centres undefined)	-3	.	-12	.	8	1	.
COc1ccc(CCNC(=O)c2cc3c(C)nccc3[nH]c2=O)cc1OC	-15	-2	-1	10	17	-1	.
Cc1cc[n+](CC(=O)c2cccc([N+](=O)[O-])c2)c2ccccc12	48	.	6	14	45*	-4	14
O=C(CN1C(=O)C(=O)N(C2CCCC2)C1=O)Nc1ccccc1OC(F)F	.	.	0	.	6	5	.
Cc1cc(N)ccc1N1CCCC1	98*	13	-1	41	57*	-5	45*
CC(C)NC(=O)c1onc(CSc2ccc(F)c(F)c2)c1C(=O)O	2	-7	-18	8	-8	3	.
C[C@H](CO)N1C[C@H](C)[C@@H](CN(C)S(=O)(=O)c2ccc(F)cc2)Oc2ccc(NC(=O)NC3CCCCC3)cc2C1=O	.	.	-10	.	14	1	.
CCCOc1c(Br)cc(C(=O)OCC(=O)NC(=O)c2cccn2C)cc1OC	-6	.	-12	.	-1	5	.
SMILES	ALR inh	RBBP9 inh	UBC13 inh	SUMO HTRF inh	PREPL inh	Rin1 Abl inh	PREPL confirm
CC(C)Nc1ccc(Nc2ccnc3cc4ccccc4cc23)cc1	99*	-5	-93	-31	60*	-17	62*
O=C(CSc1ncnc2ccccc12)NCCc1ccccc1	1	-19	6	0	-1	-7	.
COc1ccc(N2CCN(c3nc4c(C)cccn4c(=O)c3/C=C(\C#N)C(N)=O)CC2)cc1	27	.	9	-10	54*	5	53*
COc1ccc(-c2oc3ncn(CCN4CCOCC4)c(=N)c3c2-c2ccc(OC)cc2)cc1	-4	0	21	-1	48*	2	35
O=C(c1cc2cc(F)ccc2[nH]1)N1CCCC(Nc2ccc(F)cc2)C1 (centres undefined)	7	.	-5	-2	9	2	.
Cc1c(Br)c(=O)oc2c(Br)c(O)ccc12	8	3	4	20	-3	-6	.
CCOc1ccc(/C=C(\C#N)C(=O)NCC2CCCO2)cc1OCC (centres undefined)	-2	4	-8	2	-1	-2	.
COc1ccc(CCNC(=O)CSc2nc3c(c(=O)n(C)c(=O)n3C)n2C(C)C)cc1OC	-5	-8	-10	1	5	2	.
N#Cc1ccc(C(=O)NC2CCCCCCC2)cc1	-3	.	-13	-4	-13	1	.
Cc1c(C)n(Cc2ccccc2)c2ncnc(NCCO)c12	10	.	5	-13	-25	0	.
NNC(=O)c1oc2nc(-c3cccs3)cc(-c3ccco3)c2c1N	-3	.	-54	65	62*	-8	65*
C[C@@H]1CN([C@H](C)CO)C(=O)CCCn2nncc2CO[C@H]1CN(C)Cc1ccc2c(c1)OCCO2	.	.	.	.	.	2	.
COc1ccc(NC(=O)CSc2nc3c(c(-c4cccs4)c2C#N)CN(C)CC3)cc1OC	99*	6	-17	13	44*	-3	17
COc1ccc2cc(-c3cc(C(=O)OCC(=O)NC4CCS(=O)(=O)C4)c4ccccc4n3)ccc2c1 (centres undefined)	.	-8	.	-34	46*	-5	37
O=C(COc1ccccc1Cl)Nc1ccc(N2CCN(C(=O)c3ccccc3)CC2)cc1	-40	.	2	-7	64*	1	62*
O=C(CN1CCN(c2ccc(O)cc2)CC1)Nc1cc([N+](=O)[O-])ccc1Cl	99*	-11	8	12	52*	-7	53*
CN(C)S(=O)(=O)c1cccc(-c2csc(=Nc3ccccc3)n2CCCN2CCOCC2)c1	10	3	12	4	56*	-2	55*
